Measurements published in ChEMBL document CHEMBL3232932, “UPLC-MS-ELSD-PDA as a powerful dereplication tool to facilitate compound identification from small-molecule natural product libraries” (J Nat Prod, 2014).

Experiments:
[1] = Retention time of the compound by PDA chromatography; type: physicochemical
Outline: (§1)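 Waters Acquity UPLC with ELSD, PDA and single-quadrupole ESI-MS (positive and negative modes). Fractions from automated fractionation of plant extracts were run on a BEH C18 column (2.1 × 50 mm, 1.7 μm) at 1.0 mL/min. Mobile phase was H2O with 0.1% HCOOH against CH3CN or MeOH, with a 3.0 min total run. The gradient differed by run.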

[2] = Retention time of the compound by ELSD chromatography; type: physicochemical; outline: as §1
[3] = Antiproliferative activity against mouse ependymoma cells harboring EPHB2 after 96 hrs by Cell-Titer Glo assay; type: functional, cell-based
Outline: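 Cells seeded in neurobasal medium in 384-well plates. Compounds were pin-transferred 24 h later, and DMSO and cycloheximide controls were included on each plate. Dose-response was run as a dilution series in triplicate. After 96 h incubation, cell number was read by CellTiter-Glo luminescence. Data were log10-transformed and percent inhibition calculated, and EC50 was derived.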

Row | Structure (SMILES) | Retention_time [1] [min] | Retention_time [2] [min] | EC50 [3]
1 | COc1ccc([C@@H]2CC(=O)c3c(O)cc(O)cc3O2)cc1O [HESPERETIN] | 0.87 | 0.91 | –
2 | C=C1CC[C@@H]2[C@](C)(CCC[C@]2(C)C(=O)O)[C@H]1CCC(C)(O)C(O)CO (mixture of isomers) | – | 0.92 | > 100 µg/mL
3 | COc1cc([C@@H]2c3cc4c(cc3C[C@H]3COC(=O)[C@@H]32)OCO4)cc(OC)c1OC [DESOXYPODOPHYLLOTOXIN] | 1.15 | 1.18 | 1.93 nM
4 | COc1cc(O)c2c(c1)OC(c1ccc(O)c(O)c1)CC2=O (centres undefined) | 0.98 | 1.02 | –
5 | CC1=c2cc3c(cc2C(=O)OC1(C)C)=C(C)C(C)(C)OC3=O | 0.92 | 0.9 | –
6 | COc1cc(C[C@H]2C(=O)OC[C@@H]2Cc2ccc3c(c2)OCO3)cc(OC)c1OC | – | 1.2 | –
7 | COc1cc([C@@H]2CC(=O)c3c(O)cc(O)cc3O2)ccc1O [HOMOERIODICTYOL] | 0.85 | 0.89 | –
